Measured values from ChEMBL document CHEMBL1144042, “Cytotoxic simplified tubulysin analogues” (J Med Chem, 2008).

Tests used:
HCT-15 = assay: Anticancer activity against multidrug-resistant human HCT15 cells; type: functional
1A9 = assay: Cytotoxicity against human 1A9 cells; type: functional, cell-based
[1] = Inhibition of rat brain tubulin polymerization
In short: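 Rat brain tubulin (10 µM) mixed on ice with test compound at 0.5, 1, 2 and 4 µM in 0.8 M sodium glutamate, pH 6.6, with 0.4 mM GTP. Samples then warmed to 33 °C. Polymerization followed over time as optical density at 350 nm. IC50 taken from the concentration series.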

[2] = Anticancer activity against multidrug-resistant human KBV1 cells; type: functional, cell-based; conditions: KB-V1

Row | SMILES | IC50 (1A9) [nM] | other results
1 | CC[C@@H](C)[C@H](NC(=O)[C@H]1CCCCN1C)C(=O)N(COC(=O)CC(C)C)[C@H](C[C@@H](OC(C)=O)c1nc(C(=O)N[C@@H](Cc2ccc(O)cc2)C[C@H](C)C(=O)O)cs1)C(C)C [TUBULYSIN A] |  | GI50 (HCT-15): 0.12 nM
2 | COc1cc([C@@H]2c3cc4c(cc3[C@H](O)[C@H]3COC(=O)[C@H]23)OCO4)cc(OC)c1OC [PODOFILOX] | 3 | 
3 | CC[C@@H](C)[C@H](NC(=O)[C@@H]1CCCCN1)C(=O)N[C@H](CC(=O)c1nc(C(=O)N[C@@H](Cc2ccccc2)C[C@H](C)C(=O)O)cs1)C(C)C | 24000 | 
4 | CN[C@H](C(=O)N[C@H](C(=O)N(C)[C@H](/C=C(\C)C(=O)O)C(C)C)C(C)(C)C)C(C)(C)c1ccccc1 [TALTOBULIN] | 0.03 | IC50 [1]: 1000 nM
5 | CCC(C)[C@H](NC(=O)[C@H]1CCCCN1C)C(=O)N(COC(=O)CC(C)C)[C@H](C[C@@H](OC(C)=O)c1nc(C(=O)N[C@@H](Cc2ccccc2)C[C@H](C)C(=O)O)cs1)C(C)C (single isomer, unassigned) [TUBULYSIN D] |  | IC50 [2]: 0.31 nM
6 | CCC(C)[C@H](NC(=O)[C@@H]1CCCCN1C)C(=O)N[C@H](CC(=O)c1nc(C(=O)N[C@@H](Cc2ccccc2)C[C@H](C)C(=O)O)cs1)C(C)C (single isomer, unassigned) | 25000 | 
7 | CCC(C)[C@H](NC(=O)[C@@H]1CCCN1)C(=O)N[C@H](CC(=O)c1nc(C(=O)N[C@@H](Cc2ccccc2)C[C@H](C)C(=O)O)cs1)C(C)C (single isomer, unassigned) | > 33000 | 
8 | CC[C@@H](C)[C@H](NC(=O)[C@H]1CCCCN1)C(=O)N[C@H](CC(=O)c1nc(C(=O)N[C@@H](Cc2ccccc2)C[C@H](C)C(=O)O)cs1)C(C)C | 23000 | 
9 | CCC(C)[C@H](NC(=O)[C@H]1CCCN1C)C(=O)N[C@H](CC(=O)c1nc(C(=O)N[C@@H](Cc2ccccc2)C[C@H](C)C(=O)O)cs1)C(C)C (single isomer, unassigned) | 800 | IC50 [1]: 1000 nM
10 | CCC(C)[C@H](NC(=O)[C@H]1CCCCN1C)C(=O)N[C@H](CC(=O)c1nc(C(=O)N[C@@H](Cc2ccccc2)C[C@H](C)C(=O)O)cs1)C(C)C (single isomer, unassigned) | 200 | IC50 [1]: 1800 nM
11 | CCC(C)[C@H](NC(=O)[C@@H]1CCCN1C)C(=O)N[C@H](CC(=O)c1nc(C(=O)N[C@@H](Cc2ccccc2)C[C@H](C)C(=O)O)cs1)C(C)C (single isomer, unassigned) | 18000 | 
12 | CCC(C)[C@H](NC(=O)[C@H]1CCCN1)C(=O)N[C@H](CC(=O)c1nc(C(=O)N[C@@H](Cc2ccccc2)C[C@H](C)C(=O)O)cs1)C(C)C (single isomer, unassigned) | > 33000 | 
